Test results reported in ChEMBL document CHEMBL3259728, “Design, synthesis and biological evaluation of some novel substituted quinazolines as antitumor agents” (2014).

Columns and labels:
Format in all cases: functional
[1] = Growth inhibition of human UACC62 cells assessed as cell growth at 10^-6 M after 48 hrs by SRB assay; settings: UACC-62, 48 h, read-out: Activity
A498 = experiment: Growth inhibition of human A498 cells assessed as cell growth at 10^-8 M after 48 hrs by SRB assay; settings: A498, 48 h, read-out: Activity
Procedure, shortened: (§1)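 Five-dose NCI panel protocol. Each dose (10^-4 to 10^-8 M, 10-fold steps) was given as 48 h continuous exposure, and protein was measured by SRB staining. Percentage growth at each level is [(Ti−Tz)/(C−Tz)]×100, where Tz is time-zero absorbance and C is untreated control.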

CCRF-CEM = experiment: Growth inhibition of human CCRF-CEM cells assessed as cell growth at 10^-8 M after 48 hrs by SRB assay; settings: read-out: Activity; procedure, shortened: as §1
[2] = Growth inhibition of human EKVX cells assessed as cell growth at 10^-4 M after 48 hrs by SRB assay; settings: read-out: Activity
CAKI-1 = experiment: Growth inhibition of human CAKI-1 cells assessed as cell growth at 10^-7 M after 48 hrs by SRB assay; settings: CAKI-1, 48 h, read-out: Activity; procedure, shortened: as §1
[3] = Growth inhibition of human NCI-ADR-RES cells assessed as cell growth at 10^-8 M after 48 hrs by SRB assay; settings: read-out: Activity
SK-MEL-5 = experiment: Cytotoxicity against human SK-MEL-5 cells after 48 hrs by SRB assay; settings: SK-MEL-5, 48 h
Procedure, shortened: (§2)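 NCI 60-cell-line panel of human tumour lines from nine cancer types. Continuous 48 h exposure at five 10-fold dilutions from 10^-4 to 10^-8 M, with 5-FU as positive control. SRB protein stain read spectrophotometrically at time zero, untreated control and each concentration. GI50, TGI and LC50 were derived from the [(Ti−Tz)/(C−Tz)]×100 growth relations, and out-of-range values are given as > or < the tested limits.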

786-0 [4] = experiment: Growth inhibition of human 786-0 cells assessed as cell growth at 10^-7 M after 48 hrs by SRB assay; settings: 786-0, 48 h, read-out: Activity; procedure, shortened: as §1
M14 = experiment: Growth inhibition of human M14 cells assessed as cell growth at 10^-8 M after 48 hrs by SRB assay; settings: M14, 48 h, read-out: Activity
BT-549 = experiment: Cytotoxicity against human BT549 cells after 48 hrs by SRB assay; settings: BT-549, 48 h; procedure, shortened: as §2
786-0 [5] = experiment: Cytotoxicity against human 786-0 cells after 48 hrs by SRB assay; settings: 786-0, 48 h; procedure, shortened: as §2
SN12C = experiment: Growth inhibition of human SN12C cells assessed as cell growth at 10^-6 M after 48 hrs by SRB assay; settings: read-out: Activity
T47D = experiment: Growth inhibition of human T47D cells assessed as cell growth at 10^-5 M after 48 hrs by SRB assay; settings: read-out: Activity
786-0 [6] = experiment: Growth inhibition of human 786-0 cells assessed as cell growth at 10^-6 M after 48 hrs by SRB assay; settings: 786-0, 48 h, read-out: Activity; procedure, shortened: as §1
[7] = Growth inhibition of human OVCAR4 cells assessed as cell growth at 10^-6 M after 48 hrs by SRB assay; settings: OVCAR-4, 48 h, read-out: Activity
[8] = Growth inhibition of human OVCAR3 cells assessed as cell growth at 10^-5 M after 48 hrs by SRB assay; settings: OVCAR-3, 48 h, read-out: Activity
[9] = Growth inhibition of human BT549 cells assessed as cell growth at 10^-4 M after 48 hrs by SRB assay; settings: BT-549, 48 h, read-out: Activity; procedure, shortened: as §1
NCI-H322M = experiment: Growth inhibition of human NCI-H322M cells assessed as cell growth at 10^-5 M after 48 hrs by SRB assay; settings: read-out: Activity
[10] = Growth inhibition of human HCT15 cells assessed as cell growth at 10^-5 M after 48 hrs by SRB assay; settings: HCT-15, 48 h, read-out: Activity
NCI-H23 = experiment: Growth inhibition of human NCI-H23 cells assessed as cell growth at 10^-7 M after 48 hrs by SRB assay; settings: NCI-H23, 48 h, read-out: Activity
DU-145 = experiment: Growth inhibition of human DU145 cells assessed as cell growth at 10^-6 M after 48 hrs by SRB assay; settings: DU-145, 48 h, read-out: Activity
SK-MEL-28 = experiment: Growth inhibition of human SK-MEL-28 cells assessed as cell growth at 10^-8 M after 48 hrs by SRB assay; settings: SK-MEL-28, 48 h, read-out: Activity
[11] = Growth inhibition of human HCC2998 cells assessed as cell growth at 10^-5 M after 48 hrs by SRB assay; settings: HCC 2998, 48 h, read-out: Activity
[12] = Growth inhibition of human UO31 cells assessed as cell growth at 10^-7 M after 48 hrs by SRB assay; settings: UO-31, 48 h, read-out: Activity
NCI-H460 = experiment: Growth inhibition of human NCI-H460 cells assessed as cell growth at 10^-4 M after 48 hrs by SRB assay; settings: NCI-H460, 48 h, read-out: Activity
[13] = Growth inhibition of human OVCAR8 cells assessed as cell growth at 10^-5 M after 48 hrs by SRB assay; settings: OVCAR-8, 48 h, read-out: Activity
HT-29 [14] = experiment: Cytotoxicity against human HT-29 cells after 48 hrs by SRB assay; settings: HT-29, 48 h; procedure, shortened: as §2
ACHN = experiment: Growth inhibition of human ACHN cells assessed as cell growth at 10^-4 M after 48 hrs by SRB assay; settings: read-out: Activity; procedure, shortened: as §1
[15] = Growth inhibition of human UACC62 cells assessed as cell growth at 10^-4 M after 48 hrs by SRB assay; settings: UACC-62, 48 h, read-out: Activity
HT-29 [16] = experiment: Growth inhibition of human HT-29 cells assessed as cell growth at 10^-4 M after 48 hrs by SRB assay; settings: HT-29, 48 h, read-out: Activity
[17] = Growth inhibition of human Hs578T cells assessed as cell growth at 10^-7 M after 48 hrs by SRB assay; settings: Hs-578T, read-out: Activity
SR = experiment: Growth inhibition of human SR cells assessed as cell growth at 10^-7 M after 48 hrs by SRB assay; settings: read-out: Activity
[18] = read-out: LC50 (the source's name)
[19] = read-out: pLC50 (the source's name) (converted)

With `Cc1ccc(-c2nc3ccc(Cl)cc3c(=O)n2/N=C/c2ccccc2)cc1` the growth at 1 µM [1] was 80%, the growth at 0.01 µM (A498) was 88% and the growth at 0.01 µM (CCRF-CEM) was 98%. It also gave a growth at 100 µM [2] of 11%, a growth at 0.1 µM (CAKI-1) of 76% and a growth at 0.01 µM [3] of 98%. For the same molecule, the GI50 (SK-MEL-5; read-out: GI50) was 20 µM, the CC50 (SK-MEL-5; [18]) was > 100 µM and the TGI (SK-MEL-5; read-out: TGI) was > 100 µM. For the same molecule, the GI50 (SK-MEL-5; read-out: pGI50 (converted)) was 20 µM, the CC50 (SK-MEL-5; [19]) was > 100 µM and the TGI (SK-MEL-5; read-out: pTGI) was > 100 µM. The growth at 0.1 µM (786-0 [4]) was 93%, the growth at 0.01 µM (M14) was 95% and the GI50 (BT-549; read-out: GI50) was 100 µM. For the same molecule, the CC50 (BT-549; [18]) was > 100 µM, the TGI (BT-549; read-out: TGI) was > 100 µM and the GI50 (BT-549; read-out: pGI50 (converted)) was > 100 µM. For the same molecule, the CC50 (BT-549; [19]) was > 100 µM, the TGI (BT-549; read-out: pTGI) was > 100 µM and the GI50 (786-0 [5]; read-out: GI50) was 3.62 µM. For the same molecule, the CC50 (786-0 [5]; [18]) was > 100 µM, the TGI (786-0 [5]; read-out: TGI) was > 100 µM and the GI50 (786-0 [5]; read-out: pGI50 (converted)) was 3.63 µM. For the same molecule, the CC50 (786-0 [5]; [19]) was > 100 µM, the TGI (786-0 [5]; read-out: pTGI) was > 100 µM and the growth at 1 µM (SN12C) was 91%. The growth at 10 µM (T47D) was 14%, the growth at 1 µM (786-0 [6]) was 90% and the growth at 1 µM [7] was 101%. It also gave a growth at 10 µM [8] of 34%, a growth at 100 µM [9] of 72% and a growth at 10 µM (NCI-H322M) of 52%. It also gave a growth at 10 µM [10] of 79%, a growth at 0.1 µM (NCI-H23) of 89% and a growth at 1 µM (DU-145) of 96%. It also gave a growth at 0.01 µM (SK-MEL-28) of 102%, a growth at 10 µM [11] of 96% and a growth at 0.1 µM [12] of 60%. The growth at 100 µM (NCI-H460) was 24%, the growth at 10 µM [13] was 30% and the GI50 (HT-29 [14]; read-out: GI50) was 60.2 µM. The LC50 (HT-29 [14]; read-out: LC50) was > 100 µM, the TGI (HT-29 [14]; read-out: TGI) was > 100 µM and the GI50 (HT-29 [14]; read-out: pGI50 (converted)) was 60.3 µM. For the same molecule, the LC50 (HT-29 [14]; read-out: pLC50 (converted)) was > 100 µM, the TGI (HT-29 [14]; read-out: pTGI) was > 100 µM and the growth at 100 µM (ACHN) was 6%. For the same molecule, the growth at 100 µM [15] was 32%, the growth at 100 µM (HT-29 [16]) was 45% and the growth at 0.1 µM [17] was 90%. The growth at 0.1 µM (SR) was 93%.
